This is an account of results in ChEMBL document CHEMBL1833913, “Structure-activity relationship study of pyridazine derivatives as glutamate transporter EAAT2 activators” (Bioorg Med Chem Lett, 2011).

Usually EC50 stands for the concentration at which the effect is half-maximal.

The structures appear in SMILES notation. Activity calls are given as the source filed them. The rule behind the calls is not given here. Bounds are passed on as bounds.

The subject of test [1] is Astrocyte. Kind of test: Increase of EAAT2 expression in mouse primary astrocytes at 10 uM after 24 hrs by Western blot analysis relative to control. The format is functional. The gist of the method: (§1)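 PA-EAAT2 cells (primary astrocyte line stably expressing EAAT2 mRNA) were incubated with compound at 10 μM for 4 h or 24 h. Cells were then harvested and EAAT2 protein measured by Western blot. Results are given as fold increase over DMSO control.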
A general note: A western blot detects proteins with antibodies after separation by electrophoresis.

Test [2] relates to Astrocyte. The test is described as follows: Increase of EAAT2 expression in mouse primary astrocytes after 24 hrs by Western blot analysis relative to GAPDH protein expression. In kind it is functional, cell-based. The gist of the method: (§2)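 PA-EAAT2 cells (primary astrocyte line stably expressing EAAT2 mRNA) were exposed for 24 h to a 6-point series (0.1, 0.3, 1.0, 5.0, 10.0, 30.0 μM). EAAT2 protein was measured by Western blot and normalised separately to β-actin or GAPDH. Fold increase and EC50 were derived from the dose-response. Values are means of four separate experiments.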

The subject of test [3] is Astrocyte. Kind of test: Increase of EAAT2 expression in mouse primary astrocytes at <5 uM after 24 hrs by Western blot analysis relative to control. The format is functional.
Test [4] concerns Astrocyte. The test is described as follows: Increase of EAAT2 expression in mouse primary astrocytes at 1 uM after 24 hrs by Western blot analysis relative to beta-actin protein expression. In kind it is functional. The gist of the method: as §2
In test [5] the test system is Astrocyte. Kind of test: Increase of EAAT2 expression in mouse primary astrocytes at 10 uM after 24 hrs by Western blot analysis relative to GAPDH protein expression. In kind it is functional. The gist of the method:
as §2

Test [6] has as its system Astrocyte. The test is described as follows: Increase of EAAT2 expression in mouse primary astrocytes at 1 uM after 24 hrs by Western blot analysis relative to GAPDH protein expression. In kind it is functional. The gist of the method: as §2
Test [7] deals with Astrocyte. The test is described as follows: Increase of EAAT2 expression in mouse primary astrocytes after 24 hrs by Western blot analysis relative to beta-actin protein expression. The format is functional, cell-based. The gist of the method: as §2
In test [8] the test system is Astrocyte. The test is described as follows: Increase of EAAT2 expression in mouse primary astrocytes at 10 uM after 24 hrs by Western blot analysis relative to beta-actin protein expression. The format is functional. The gist of the method: as §2
For test [9], the system named is Astrocyte. Kind of test: Increase of EAAT2 expression in mouse primary astrocytes at 10 uM after 4 hrs by Western blot analysis relative to control. In kind it is functional. The gist of the method:
as §1

On to `Cc1ccc(CSc2ccc(-c3ccccn3)nn2)c(C)c1`, for which the “fold change (FC)” value is listed as 6.4 with Astrocyte [1]; >6 with Astrocyte [3]; 2 in the test on Astrocyte [4]; 6 with Astrocyte [5]; 2.2 in the test with Astrocyte [6]; 6.4 in the test on Astrocyte [8]. In the test on Astrocyte [9], the “fold change (FC)” value came to 1.9. Moreover, the values for the half-maximal effective concentration (EC50) in the test with Astrocyte [2] and with Astrocyte [7] were 1.8 µM and 2.7 µM, respectively.
For `Cc1cccc(C)c1CSc1ccc(-c2ccccn2)nn1`, the “fold change (FC)” value with Astrocyte [1] was 6.5; with Astrocyte [3], >6; in the test on Astrocyte [4], 2; with Astrocyte [5], 6.4; with Astrocyte [6], 2; with Astrocyte [8], 6.5. Besides, the results for the concentration giving a half-maximal response (EC50) in the test with Astrocyte [2] and in the test with Astrocyte [7] were 2.4 µM and 2.6 µM, respectively. Also, the “fold change (FC)” value in the test on Astrocyte [9] is “inactive”.
Take `Fc1cccc(Cl)c1CCSc1ccc(-c2ccccn2)nn1`: the “fold change (FC)” value is given as 6.7 in the test with Astrocyte [1]; >6 with Astrocyte [3]; 1.2 with Astrocyte [4]; 5.3 with Astrocyte [5]; 1.2 in the test on Astrocyte [6]; 6.7 with Astrocyte [8]. The “fold change (FC)” value in the test with Astrocyte [9] is given as 1.9. Further, the concentration for a half-maximal effect (EC50) in the test on Astrocyte [2] and with Astrocyte [7] was 3.3 µM each time.
Turning to `Cc1cc(C)c(CSc2ccc(-c3ccccn3)nn2)c(C)c1`, the “fold change (FC)” value is given as 4.7 with Astrocyte [1]; 1.5 in the test with Astrocyte [4]; 4.8 with Astrocyte [5]; 1.6 in the test on Astrocyte [6]; 4.7 in the test on Astrocyte [8]; 1.7 in the test with Astrocyte [9]. In addition, the concentration for a half-maximal effect (EC50) is 2.1 µM with Astrocyte [2] and 2.4 µM in the test on Astrocyte [7].
